IDH1 mut inh: blocks human IDH1 R132H reductase activity. O75874. AID 624101. diaphorase/resazurin fluorescence, 60 min. inhibition, % at 10 µM. actives 0.18% (n = 70,000); in the data active = inhibition above about 34%; inconclusive = no clear call, values can overlap the other calls; inactive = below about 11%
KDM4C inh: blocks human GASC-1 (KDM4C) demethylase activity. AID 720574. inhibition, % at 12.5 µM. Q9H3R0. GST-KDM4C 2-372, H3K9me3 peptide, LANCE TR-FRET. actives 0.15% (n = 96,000);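 active = mean replicate inhibition above about 25%, with at least 55% of replicates also reaching it, limit read from the data, passing the limit was not always enough; inconclusive = only one of those two conditions met; inactive = neither condition met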
Target sequence (Q9H3R0 2-372 limits assumed): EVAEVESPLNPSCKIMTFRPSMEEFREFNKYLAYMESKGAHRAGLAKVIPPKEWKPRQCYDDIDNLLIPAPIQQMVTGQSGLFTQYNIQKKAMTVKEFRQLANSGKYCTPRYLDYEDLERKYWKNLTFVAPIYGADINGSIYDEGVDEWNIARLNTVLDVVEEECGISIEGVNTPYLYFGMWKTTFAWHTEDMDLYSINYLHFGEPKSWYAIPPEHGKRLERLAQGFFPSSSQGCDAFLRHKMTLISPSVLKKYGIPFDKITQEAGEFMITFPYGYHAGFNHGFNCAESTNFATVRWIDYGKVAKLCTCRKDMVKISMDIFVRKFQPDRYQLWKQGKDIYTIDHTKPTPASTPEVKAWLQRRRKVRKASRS
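System: N-terminal GST-fused human GASC-1 (KDM4C) fragment, residues 2-372 / Amount: 10 nM GST-KDM4C in enzyme reaction / Also added: H3K9me3 peptide with Fe(II)/2OG / Times: 30 min demethylation and 1 h detection at room temperature / Signal: LANCE TR-FRET / Read-out basis: Fall in 671/618 emission ratio as inhibition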
T cruzi growth-1: T. cruzi proliferation inhibition; T. cruzi beta-gal in NIH3T3, GalScreen luminescence, 90 h; inhibition, % at 8.34 µM; actives 5.9% (n = 77,000);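 active = mean inhibition above about 93%, with at least 55% of replicates each passing it, limit read from the data, passing the limit was not always enough; inconclusive = only one of those two conditions holds; inactive = neither condition holds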
T cruzi growth-2: Trypanosoma cruzi proliferation inhibition; AID 651739; actives 72% (n = 5,600); inhibition, % at 8.35 µM; T. cruzi beta-gal in NIH3T3, GalScreen luminescence, 90 h; shares compounds with T cruzi growth-1;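 active = mean replicate inhibition above about 95% and at least 55% of replicates individually reaching it, limit read from the data; inconclusive = only one of the two criteria is met; inactive = neither criterion is met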
T cruzi growth-3: Trypanosoma cruzi proliferation inhibition; AID 651740; T. cruzi beta-gal in NIH3T3, GalScreen luminescence, 90 h; shares compounds with T cruzi growth-1; actives 21% (n = 5,600); inhibition, % at 2.09 µM;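 active = mean inhibition above about 95%, with at least 55% of replicates also reaching it, limit read from the data; inconclusive = meets just one of the two conditions; inactive = meets neither condition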
3T3 cytotox: kills mouse NIH/3T3 fibroblasts | NIH/3T3 viability, CellTiter-Glo ATP luminescence, 90 h | cytotoxicity (signal decrease), % at 8.35 µM | actives 14% (n = 5,600) | shares compounds with T cruzi growth-1;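 active = mean signal decrease across replicates above about 35% based on untreated-well scatter, with enough replicates individually passing, limit read from the data; inconclusive = no rule stated though some were filed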
NIH3T3 tox 2: kills mouse NIH/3T3 fibroblasts | shares compounds with T cruzi growth-1 | NIH/3T3 viability, CellTiter-Glo ATP luminescence, 90 h | inhibition, % at 24.9 µM | actives 56% (n = 5,600) | AID 651744;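 active = mean loss of cell viability signal at or above a set limit, and enough replicates individually reaching it; inconclusive = meets only the mean limit or only the replicate share; inactive = meets neither condition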
Of the large screens only hits and unclear results are named; the others gave an inactive call (follow-up assays come after a bar, where shown). Only a selection was taken, and hits are over-represented in it overall.

C[C@@H](O)C#Cc1ccc2c(c1)O[C@H](CN(C)Cc1ccccc1)[C@@H](C)CN([C@@H](C)CO)S2(=O)=O	none (no result: KDM4C inh)
CCN(CC)C(=S)SSC(=S)N(CC)CC	none (no result: KDM4C inh, T cruzi growth-1)
CC(C)NC(=O)N1CCCCN2[C@H](C1)[C@H](c1ccc(C#C[C@H](C)O)cc1)[C@@H]2CO	none (no result: IDH1 mut inh)
C[C@H]1CCCCO[C@H](CN(C)S(=O)(=O)c2ccc(Cl)cc2)[C@@H](C)CN([C@@H](C)CO)C(=O)c2cc(NS(=O)(=O)c3ccc(Cl)cc3)ccc2O1	none
CC(C)c1ccc(OCC(=O)Nc2ccccc2C#N)c(Br)c1	none (no result: KDM4C inh, T cruzi growth-1)
Cc1ccc(S(=O)(=O)Nc2ccc3c(c2)C(=O)N([C@H](C)CO)C[C@@H](C)[C@@H](CN(C)S(=O)(=O)c2ccc(Cl)cc2)OCCCC[C@H](C)O3)cc1	T cruzi growth-1 117 (no result: IDH1 mut inh) | T cruzi growth-2 97 | T cruzi growth-3 107 | 3T3 cytotox inactive | NIH3T3 tox 2 inactive
C[C@H](CO)N1C[C@H](C)[C@H](CN(C)Cc2ccc(C(F)(F)F)cc2)Oc2c(NC(=O)Nc3ccc(C(F)(F)F)cc3)cccc2C1=O	T cruzi growth-1 101 (no result: IDH1 mut inh) | T cruzi growth-2 inconclusive | T cruzi growth-3 inactive | 3T3 cytotox inactive | NIH3T3 tox 2 75
C/C=C/c1ccc([C@@H]2[C@H](CO)N3CCCCN(C(=O)Nc4ccccc4F)C[C@@H]23)cc1	none (no result: IDH1 mut inh)
C[C@H](CO)N1C[C@H](C)[C@H](CN(C)Cc2ccc(Cl)c(Cl)c2)Oc2c(NC(=O)Nc3ccc(C(F)(F)F)cc3)cccc2C1=O	T cruzi growth-1 128 (no result: KDM4C inh) | T cruzi growth-2 105 | T cruzi growth-3 101 | 3T3 cytotox inactive | NIH3T3 tox 2 98
Cc1cccc(S(=O)(=O)N(C)C[C@H]2OCc3ccccc3-c3ccccc3C(=O)N([C@H](C)CO)C[C@@H]2C)c1	none
COc1cccc(S(=O)(=O)N(C)C[C@H]2Oc3cc(C#CCN(C)C)ccc3S(=O)(=O)N([C@@H](C)CO)C[C@@H]2C)c1	T cruzi growth-1 108.2 | T cruzi growth-2 113.5 | T cruzi growth-3 inactive | 3T3 cytotox inactive | NIH3T3 tox 2 inactive
C[C@@H]1CN([C@H](C)CO)C(=O)c2cc(C3=CCCC3)cnc2O[C@@H]1CN(C)C(=O)Nc1ccc(C(F)(F)F)cc1	T cruzi growth-1 111 (no result: IDH1 mut inh) | T cruzi growth-2 107 | T cruzi growth-3 inactive | 3T3 cytotox inconclusive | NIH3T3 tox 2 104
C[C@@H]1CN([C@@H](C)CO)C(=O)c2cc(C3=CCCC3)cnc2O[C@H]1CN(C)C(=O)Nc1ccc(C(F)(F)F)cc1	T cruzi growth-1 99 | T cruzi growth-2 102 | T cruzi growth-3 inactive | 3T3 cytotox inactive | NIH3T3 tox 2 inactive
C[C@@H]1CN([C@@H](C)CO)C(=O)c2cccc(NC(=O)NC3CCCCC3)c2O[C@@H]1CN(C)Cc1ccccc1	none
C[C@H](O)C#Cc1ccc([C@@H]2[C@@H](CO)N3CCCCN(S(=O)(=O)c4ccccc4)C[C@@H]23)cc1	none (no result: IDH1 mut inh)
C[C@H]1CN([C@@H](C)CO)C(=O)c2cccc(NC(=O)Nc3cccc4ccccc34)c2O[C@@H]1CN(C)C(=O)Nc1ccccc1	none
Cc1ccc(S(=O)(=O)Nc2ccc3c(c2)C(=O)N([C@H](C)CO)C[C@@H](C)[C@H](CN(C)S(=O)(=O)c2ccccc2)OCCCC[C@@H](C)O3)cc1	T cruzi growth-1 107.0 (no result: IDH1 mut inh) | T cruzi growth-2 105.8 | T cruzi growth-3 inactive | 3T3 cytotox inactive | NIH3T3 tox 2 inactive
CC(C)NC(=O)N1[C@H](C#N)[C@H](c2ccc(C#CC3CCCC3)cc2)[C@@H]1CO	none (no result: IDH1 mut inh, T cruzi growth-1)
CN1C(=O)c2cc(NS(=O)(=O)c3ccccc3Cl)ccc2OC[C@@H]2O[C@H](CC(=O)O)CC[C@@H]21	none (no result: IDH1 mut inh)
CC(C)NC(=O)N1[C@@H](C#N)[C@@H](c2ccc(C#CC3CCCCC3)cc2)[C@@H]1CO	none (no result: IDH1 mut inh)
COc1cccc(N(CC(=O)O)S(=O)(=O)c2ccccc2)c1	none (no result: KDM4C inh, T cruzi growth-1)
Cc1ccc(S(=O)(=O)Nc2ccc3c(c2)C(=O)N([C@@H](C)CO)C[C@H](C)[C@@H](CN(C)C(=O)Nc2ccc(C(F)(F)F)cc2)OCCCC[C@@H](C)O3)cc1	none
COc1ccc(NC(=O)N[C@H]2CC[C@H](CCNC(=O)c3cc(Cl)cc(Cl)c3)O[C@@H]2CO)cc1	none
Cc1ccc(S(=O)(=O)N[C@H]2CC[C@@H](CCn3cc(C(C)C)nn3)O[C@H]2CO)cc1	none
COc1cccc(C#Cc2cnc3c(c2)C(=O)N([C@H](C)CO)C[C@H](C)[C@H](CN(C)C(=O)C2CCCCC2)O3)c1	none (no result: IDH1 mut inh, T cruzi growth-1)
C[C@H]1CN([C@@H](C)CO)S(=O)(=O)c2ccc(C#CC3CC3)cc2O[C@@H]1CN(C)Cc1ccccc1F	T cruzi growth-1 112 | T cruzi growth-2 97 | T cruzi growth-3 117 | 3T3 cytotox inactive | NIH3T3 tox 2 104
C[C@H](CO)N1C[C@H](C)[C@@H](CN(C)C(=O)Nc2cccc3ccccc23)OCCCC[C@H](C)Oc2ccc(NS(=O)(=O)c3ccccc3)cc2C1=O	none (no result: IDH1 mut inh, T cruzi growth-1)
COc1ccc(S(=O)(=O)N(C)C[C@H]2Oc3cc(C#CC4CC4)ccc3S(=O)(=O)N([C@H](C)CO)C[C@H]2C)cc1	T cruzi growth-1 107 (no result: IDH1 mut inh) | T cruzi growth-2 108 | T cruzi growth-3 inactive | 3T3 cytotox inactive | NIH3T3 tox 2 59
C[C@@H]1CN([C@H](C)CO)C(=O)c2cc(NC(=O)Nc3cccc4ccccc34)ccc2O[C@@H](C)CCCCO[C@H]1CN(C)C(=O)Nc1ccc(C(F)(F)F)cc1	none (no result: IDH1 mut inh)
Cc1cc(I)ccc1NC(=O)Cn1nc(C)c([N+](=O)[O-])c1C	none (no result: KDM4C inh, T cruzi growth-1)
C[C@@H]1CCCCO[C@H](CN(C)Cc2ccc3c(c2)OCO3)[C@@H](C)CN([C@H](C)CO)C(=O)c2cc(NC(=O)Nc3ccc(F)cc3)ccc2O1	T cruzi growth-1 98 (no result: IDH1 mut inh) | T cruzi growth-2 112 | T cruzi growth-3 inactive | 3T3 cytotox inactive | NIH3T3 tox 2 inactive
COc1cccc(NC(=O)N(C)C[C@@H]2Oc3cc(C#Cc4ccccc4)ccc3S(=O)(=O)N([C@@H](C)CO)C[C@@H]2C)c1	T cruzi growth-1 inconclusive
CC(C)CC#Cc1ccc2c(c1)O[C@@H](CN(C)C(=O)C1CC1)[C@H](C)CN([C@@H](C)CO)S2(=O)=O	T cruzi growth-1 104 (no result: IDH1 mut inh) | T cruzi growth-2 104 | T cruzi growth-3 inactive | 3T3 cytotox inactive | NIH3T3 tox 2 55
C[C@@H]1CN([C@H](C)CO)S(=O)(=O)c2ccc(C3=CCCCC3)cc2O[C@H]1CN(C)Cc1cccnc1	none (no result: IDH1 mut inh, T cruzi growth-1)
C[C@@H]1CN([C@@H](C)CO)C(=O)Cc2cc(NC(=O)Cc3cn(C)c4ccccc34)ccc2O[C@@H]1CN(C)Cc1ccccc1	none
C[C@@H]1CN([C@@H](C)CO)C(=O)c2cccc(NC(=O)Nc3ccc4c(c3)OCO4)c2O[C@H]1CN(C)C(=O)Nc1ccc2c(c1)OCO2	none
C[C@H]1CN([C@@H](C)CO)S(=O)(=O)c2ccc(-c3cccc(C#N)c3)cc2O[C@H]1CN(C)C(=O)Nc1cc(F)ccc1F	none (no result: IDH1 mut inh, T cruzi growth-1)

Compound activity deposited in PubChem by Broad Institute.
